# The entries come from a sample that favours hits as a whole.
# T cruzi HTS: blocks T. cruzi growth inside host cells. intracellular Trypanosoma cruzi in host cells, plate reader. activity score (inhibition), % at 5.01 µM. 22,000 tested, 4.9% active; in the data active = activity score above about 55%;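 also: parasites and compound incubated about four days before reading; 0% = median of neutral control wells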
# INS-1E ATP HTS: INS-1E beta cell protection from cytokine death; 20,000 tested, 0.1% active; protection from cytokine-induced ATP loss, % at 10 µM; AID 488910; INS-1E cytokine-induced death, ATP luminescence, 48 h; normalised: neutral wells 0, positive control 100;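 active = mean replicate protection from cytokine-induced ATP loss at least 50% and at least 75% of replicates each reaching 50%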
#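 Assay system: INS-1E rat insulinoma cells. Amount: 8000 cells per well. Medium: phenol-red-free RPMI with 5% fetal bovine serum. Reagent: IL-1β, TNF-α and IFN-γ cytokine mix. Doses: one compound concentration, pin transfer. Schedule: 48 h co-treatment, 10 min post-lysis read. Detection: CellTiter-Glo luminescence measuring cellular ATP.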
# A1 apoptosis 2: blocks A1, raising caspase activity. MEF A1-2A-BIM cells, caspase-Glo luminescence, 3 h; percent of clofoctol response, DMSO zero. 24,000 tested, under 10 active. caspase activation, % (no concentration beside the values); in the data active = caspase activation above about 5.9%
#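 Evaluation: Caspase-3/7 activity from luminescence increase | Assay system: A1-2A-BIM mouse embryonic fibroblasts | Quantity: 2500 MEF cells/well | Medium: RPMI-1640 plus 10% FBS | Detection: Caspase-Glo 3/7 luminescence, 1 h at room temperature | Dosing: 50 nL compound per well, pinned | Timing: Cells settled overnight, compound exposure 3 h at 37 °C, 5% CO2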
# The depositor's hits bear a star; ? = inconclusive; . = no result shown.
SMILES,T cruzi HTS,INS-1E ATP HTS,A1 apoptosis 2
C[C@H](CO)N1C[C@H](C)[C@@H](CN(C)Cc2ccc(C(=O)Nc3ccccc3N)cc2)Oc2ccc(NC(=O)Nc3ccc(F)cc3)cc2CC1=O,.,.,0
C[C@H](CO)N1C[C@H](C)[C@H](CN(C)Cc2ccc(Oc3ccccc3)cc2)Oc2ccc(NC(=O)Nc3ccc(F)cc3)cc2CC1=O,62*,-52,.
Cc1ccc(S(=O)(=O)N(C)C[C@H]2Oc3c(NC(=O)CCCCCC(=O)Nc4ccccc4N)cccc3C(=O)N([C@@H](C)CO)C[C@@H]2C)cc1,.,.,1
C[C@H]1CN([C@@H](C)CO)C(=O)c2cc(N(C)C)ccc2O[C@H]1CN(C)Cc1ccc(C(=O)Nc2ccccc2N)cc1,17,6,.
C[C@H]1CN([C@@H](C)CO)C(=O)Cc2cc(NS(=O)(=O)c3ccc(Cl)cc3)ccc2O[C@H]1CN(C)S(=O)(=O)c1ccccc1,-2,7,.
C[C@H](CO)N1C[C@H](C)[C@@H](CN(C)S(=O)(=O)c2ccc(F)cc2)Oc2c(NC(=O)c3nc4ccccc4s3)cccc2C1=O,?,-13,.
C[C@H]1CN([C@@H](C)CO)C(=O)c2cccc(NC(=O)c3nc4ccccc4s3)c2O[C@H]1CN(C)S(=O)(=O)c1ccccc1,77*,-39,.
O=C1O[C@H](c2ccccc2)[C@H](c2ccccc2)N2[C@H]1[C@@H](C(=O)O)[C@]1(C(=O)Nc3ccc(C#CC4(O)CCCCCC4)cc31)[C@H]2c1ccc(O)cc1,.,.,0
O=C(N/N=C/c1cc(Cl)cc(Cl)c1O)c1ccccc1O,73*,-115,-10
C[C@@H]1CN([C@H](C)CO)C(=O)c2cccc(NC(=O)CCCCCC(=O)Nc3ccccc3N)c2O[C@@H]1CN(C)Cc1ccc(C(F)(F)F)cc1,54,13,0
C[C@H](CO)N1C[C@H](C)[C@H](CN(C)C(=O)Nc2ccccc2)Oc2c(NC(=O)c3ccncc3)cccc2C1=O,78*,8,-1
O=C(CCCCCCC(=O)Nc1ccccc1O)N/N=C/c1cccc(O)c1,-3,-2,0
Cc1nnc(Sc2ccc(/C=N/NC(=O)c3ccccc3O)o2)n1C,-8,-20,-1
C[C@H](CO)N1C[C@H](C)[C@H](CN(C)Cc2ccc(Cl)c(Cl)c2)Oc2ccc(NS(=O)(=O)c3ccc(Cl)cc3)cc2CC1=O,45,-30,.
C[C@@H]1CCCCO[C@@H](CN(C)C(=O)Nc2ccc(C(F)(F)F)cc2)[C@@H](C)CN([C@H](C)CO)C(=O)c2cc(NS(=O)(=O)c3ccccc3)ccc2O1,61*,-4,.
O=C(NO)c1ccc(C(=O)N/N=C/c2cc(Cl)cc(Cl)c2O)cc1,-8,24,-1
C[C@@H]1CN([C@@H](C)CO)C(=O)Cc2cc(NC(=O)Nc3ccc(C(F)(F)F)cc3)ccc2O[C@@H]1CN(C)CC1CCCCC1,77*,-46,.
C[C@H](CO)N1C[C@H](C)[C@@H](CN(C)Cc2ccc(C(F)(F)F)cc2)Oc2ccc(NC(=O)Nc3ccc(F)cc3)cc2C1=O,12,-62,0
C[C@@H]1CN([C@H](C)CO)C(=O)Cc2cc(NC(=O)Cc3ccccc3)ccc2O[C@H]1CN(C)Cc1ccc(-c2ccccc2)cc1,65*,0,.
[N-]=[N+]=Nc1ccc(C[C@H]2C(=O)O[C@@H](Cc3ccccc3)[C@H]3C=C(/C=C/C4CC4)CN32)cc1,.,.,0
O=C(N/N=C/c1cc(Br)c(O)c(Br)c1)c1ccccn1,-13,7,.
O=C(NO)c1cccc(C(=O)N/N=C/c2ccc[nH]2)c1,6,-5,.
C[C@@H]1CN([C@H](C)CO)C(=O)Cc2cc(NC(=O)Nc3ccccc3)ccc2O[C@H]1CN(C)Cc1ccc(Oc2ccccc2)cc1,49,-46,.
C[C@@H]1CN([C@H](C)CO)C(=O)Cc2cc(NC(=O)Nc3ccc4c(c3)OCO4)ccc2O[C@@H]1CN(C)Cc1ccc(Cl)c(Cl)c1,74*,-32,0
COc1ccc(S(=O)(=O)N(C)C[C@@H]2Oc3ncc(-c4cccc(C(F)(F)F)c4)cc3C(=O)N([C@H](C)CO)C[C@@H]2C)cc1,46,.,-1
SMILES,T cruzi HTS,INS-1E ATP HTS,A1 apoptosis 2
C[C@@H]1CN([C@H](C)CO)C(=O)Cc2cc(NS(=O)(=O)c3ccc(F)cc3)ccc2O[C@H]1CN(C)Cc1ccc(Oc2ccccc2)cc1,66*,-45,-1
COC(=O)[C@]1(Cc2ccccc2N=[N+]=[N-])N=C(c2ccc(OCCCO)cc2)O[C@@H]1c1ccccc1CN=[N+]=[N-],.,.,-1
C[C@H](CO)N1C[C@H](C)[C@H](CN(C)Cc2ccc(Cl)c(Cl)c2)Oc2c(NC(=O)CCCCCC(=O)Nc3ccccc3N)cccc2C1=O,66*,15,-1
COc1ccc(Br)c(/C=N/NC(=O)c2ccc(C(=O)NO)cc2)c1,3,28,0
COCCOC(=O)N1C(=O)[C@@]2(c3cc(C#CCC(C(=O)OC)C(=O)OC)ccc31)[C@H](C(N)=O)[C@H]1C(=O)O[C@H](c3ccccc3)[C@H](c3ccccc3)N1[C@@H]2c1ccccc1OCCO,.,.,1
C[C@H]1CN([C@@H](C)CO)C(=O)Cc2cc(NS(=O)(=O)c3ccc(F)cc3)ccc2O[C@H]1CN(C)Cc1ccc(Oc2ccccc2)cc1,33,-29,.
